Data set [1] in a line: Inhibition of L1 (unknown origin) expressed in Escherichia coli DH10B harboring pBC SK(+)-L1 assessed as potentiation of cefazolin-induced antibacterial activity by measuring cefazolin MIC at 1024 ug/ml after 12 hrs macrodilution broth method. In a few lines:
(§1)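 Cefazolin MICs were read for E. coli DH10B carrying pBC SK(+)-L1 across a series of inhibitor concentrations. Cefazolin alone (no inhibitor) on the same strain served as the reference MIC. E. coli not expressing L1 was tested alongside as the susceptible comparator.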

Data set [2] relates to Escherichia coli. The experiment in a line: Growth inhibition of Escherichia coli DH10B at 1024 ug/ml after 12 hrs macrodilution broth method. Further details: species or system K-12 substr. DH10B. Put shortly:
(§2)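 Cefazolin MIC determined for E. coli DH10B carrying pBC SK(+)-L1 and for E. coli not expressing L1, with and without compound.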

Data set [3] has as its system Escherichia coli. The data set can be described thus: Growth inhibition of Escherichia coli DH10B harboring pBC SK(+)-L1 at 1024 ug/ml after 12 hrs macrodilution broth method. Set-up: species or system K-12 substr. DH10B. Put shortly:
as §2

Data set [4] in a line: Inhibition of L1 (unknown origin) expressed in Escherichia coli BL21(DE3) using cefazolin as substrate preincubated for 30 mins followed by substrate addition by UV-Visible spectrophotometric method. Put shortly: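 L1 IC50 measured in 30 mM Tris, pH 8.5, with cefazolin as substrate and inhibitor at 0.1–20 μM. Run in triplicate; mean ± SD reported.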
Data set [5] can be described thus: Inhibition of ImiS (unknown origin) expressed in Escherichia coli BL21(DE3) at 100 uM using imipenem as substrate preincubated for 3 to 60 mins followed by substrate addition by UV-Visible spectrophotometric method relative to control. To be noted: TDE = time-dependent effect. In a few lines:
(§3)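 Purified enzyme preincubated with 100 μM inhibitor in its enzyme-specific buffer, then substrate added: 50 μM cefazolin for IMP-1 and L1, 40 μM imipenem for ImiS. Hydrolysis followed by UV-vis spectrophotometry. Preincubation times of 3–60 min were tested. % inhibition = activity without inhibitor (100%) minus residual activity.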

A short description of data set [6]: Inhibition of L1 (unknown origin) expressed in Escherichia coli BL21(DE3) at 100 uM using cefazolin as substrate preincubated for 3 to 60 mins followed by substrate addition by UV-Visible spectrophotometric method relative to control. Conditions: TDE = time-dependent effect. In a few lines: as §3
Data set [7] is described as follows: Inhibition of L1 (unknown origin) expressed in Escherichia coli BL21(DE3) at 100 uM using cefazolin as substrate preincubated for 30 mins followed by substrate addition by UV-Visible spectrophotometric method relative to control. Put shortly: as §3
The nature of data set [8]: Inhibition of IMP1 (unknown origin) expressed in Escherichia coli BL21(DE3) at 100 uM using cefazolin as substrate preincubated for 3 to 60 mins followed by substrate addition by UV-Visible spectrophotometric method. To be noted: TDE = time-dependent effect. Put shortly:
as §3

Data set [9] can be described thus: Inhibition of ImiS (unknown origin) expressed in Escherichia coli BL21(DE3) at 100 uM using imipenem as substrate preincubated for 30 mins followed by substrate addition by UV-Visible spectrophotometric method relative to control. In a few lines: as §3
Data set [10] deals with L929. The experiment in a line: Cytotoxicity against mouse L929 cells assessed as reduction in cell viability up to 400 uM after 48 hrs by CCK assay. Conditions: l929, 48 h. It is filed as cell-based. In a few lines: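 L-929 mouse fibroblasts exposed to compound at 12.5, 25, 50, 100, 200 and 400 μM working concentrations; cell viability measured.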
Data set [11] is described as follows: Inhibition of IMP1 (unknown origin) expressed in Escherichia coli BL21(DE3) at 100 uM using cefazolin as substrate preincubated for 30 mins followed by substrate addition by UV-Visible spectrophotometric method relative to control. Put shortly: as §3
A short description of data set [12]: Inhibition of L1 (unknown origin) expressed in Escherichia coli DH10B harboring pBC SK(+)-L1 assessed as potentiation of cefazolin-induced antibacterial activity by measuring cefazolin MIC at 128 ug/ml after 12 hrs macrodilution broth method. Put shortly:
as §1

Data set [13] can be described thus: Inhibition of L1 (unknown origin) expressed in Escherichia coli DH10B harboring pBC SK(+)-L1 assessed as potentiation of cefazolin-induced antibacterial activity by measuring fold reduction in cefazolin MIC at 1024 ug/ml after 12 hrs macrodilution broth method relative to cefazolin alone. In a few lines:
as §1

Data set [14] in a line: Inhibition of L1 (unknown origin) expressed in Escherichia coli DH10B harboring pBC SK(+)-L1 assessed as potentiation of cefazolin-induced antibacterial activity by measuring cefazolin MIC at 4 ug/ml after 12 hrs macrodilution broth method. Put shortly: as §1
Data set [15] can be described thus: Inhibition of L1 (unknown origin) expressed in Escherichia coli DH10B harboring pBC SK(+)-L1 assessed as potentiation of cefazolin-induced antibacterial activity by measuring cefazolin MIC at 32 ug/ml after 12 hrs macrodilution broth method. In a few lines:
as §1

Data set [16] is described as follows: Inhibition of L1 (unknown origin) expressed in Escherichia coli DH10B harboring pBC SK(+)-L1 assessed as potentiation of cefazolin-induced antibacterial activity by measuring cefazolin MIC at 16 ug/ml after 12 hrs macrodilution broth method. In a few lines: as §1
Data set [17] in a line: Inhibition of L1 (unknown origin) expressed in Escherichia coli DH10B harboring pBC SK(+)-L1 assessed as potentiation of cefazolin-induced antibacterial activity by measuring cefazolin MIC at 8 ug/ml after 12 hrs macrodilution broth method. Put shortly: as §1
Data set [18] in a line: Inhibition of L1 (unknown origin) expressed in Escherichia coli DH10B harboring pBC SK(+)-L1 assessed as potentiation of cefazolin-induced antibacterial activity by measuring cefazolin MIC at 256 ug/ml after 12 hrs macrodilution broth method. In a few lines: as §1
Data set [19] can be described thus: Inhibition of L1 (unknown origin) expressed in Escherichia coli DH10B harboring pBC SK(+)-L1 assessed as potentiation of cefazolin-induced antibacterial activity by measuring cefazolin MIC at 64 ug/ml after 12 hrs macrodilution broth method. Put shortly:
as §1

A short description of data set [20]: Inhibition of L1 (unknown origin) expressed in Escherichia coli DH10B harboring pBC SK(+)-L1 assessed as potentiation of cefazolin-induced antibacterial activity by measuring cefazolin MIC at 512 ug/ml after 12 hrs macrodilution broth method. In a few lines:
as §1

Structures are written as SMILES.

For orientation: IC50 means the concentration that gives 50% inhibition. Read a high IC50 as weaker potency in that assay. One may read the inhibition as how much of the control response was suppressed.

Take `CC(C)(C)NC(=O)CSCC(=O)[O-].[K+]`: the MIC in data set [1] came out at 16 µg/mL. Also, the “growth inhibition (GI)” value in data set [2] and in [3] was “Non-Toxic” in each case. This compound also had an IC50 in [4] of 750 nM. Also, the inhibition entry in [5] is “Tde”; in [6], “Tde”; in data set [7], 91%; in data set [8], “Tde”; in data set [9], 21%; in data set [11] it was 69%. The Activity result in data set [10] is reported as “Non-Toxic”.
As to `O=C([O-])CSCC(=O)Nc1ccc([N+](=O)[O-])cc1.[K+]`, the MIC is 8 µg/mL in [12]; 2 µg/mL in [1]; 16 µg/mL in data set [14]; 16 µg/mL in data set [15]; 16 µg/mL in data set [16]; 16 µg/mL in [17]. Also, the MIC in data set [18] amounted to 8 µg/mL; in data set [19], 16 µg/mL; in data set [20], 8 µg/mL. Besides, the “growth inhibition (GI)” value in [2] and in data set [3] was “Non-Toxic” each time. Further, the IC50 in [4] was > 20000 nM. Further, in data set [13], the fold change (FC) came to 8. The inhibition result in [5] is “Tde”; in data set [6] it was “Tde”; in data set [7], 71%; in [8], “Tde”; in data set [9], 85%; in [11] it was 45%.
On to `O=C([O-])CSCC(=O)NCc1ccccc1.[K+]`, for which the MIC in data set [1] worked out at 16 µg/mL. For the same compound, the “growth inhibition (GI)” value in [2] and in data set [3] was “Non-Toxic” in each case. The compound also gave an IC50 in data set [4] of 460 nM. Also, the inhibition entry in data set [5] was “Tde”; in [6], “Tde”; in [7], 97%; in data set [8], “Tde”; in [9], 21%; in data set [11] it was 51%.
Regarding `CC(C)CNC(=O)CSCC(=O)[O-].[K+]`, the MIC in data set [1] was found to be 16 µg/mL. Further, the “growth inhibition (GI)” value in data set [2] and in [3] was “Non-Toxic” each time. The compound further displayed an IC50 in [4] of 3810 nM. Besides, the inhibition entry in data set [5] was “Tde”; in data set [6], “Tde”; in data set [7], 78%; in data set [8], “Tde”; in data set [9], 23%; in data set [11], 59%.
As for `O=C([O-])CSCC(=O)Nc1ccc(C(=O)O)cc1.[K+]`, the MIC in data set [1] is 16 µg/mL. For the same compound, the “growth inhibition (GI)” value in data set [2] and in [3] was “Non-Toxic” throughout. Besides, the IC50 in data set [4] turned out to be 7500 nM. The inhibition result is “Tde” in data set [5]; “Tde” in data set [6]; 75% in [7]; “Tde” in data set [8]; 87% in data set [9]; 71% in data set [11].
Consider `O=C([O-])CSCC(=O)Nc1ccccc1[N+](=O)[O-].[K+]`, for which the MIC in data set [1] amounted to 16 µg/mL. For the same compound, the “growth inhibition (GI)” value in data set [2] and in data set [3] was “Non-Toxic” each time. Further, in data set [4], the IC50 was 4210 nM. Moreover, the inhibition entry is “Tde” in [5]; “Tde” in data set [6]; 77% in data set [7]; “Tde” in [8]; 21% in data set [9]; 44% in [11]. For the same compound, in data set [10], the Activity result is on record as “Non-Toxic”.
Take `O=C([O-])CSCC(=O)Nc1ccccc1.[K+]`: in data set [1], the MIC was 16 µg/mL. Moreover, the “growth inhibition (GI)” value in data set [2] and in data set [3] was “Non-Toxic” each time. In addition, the IC50 in [4] is 980 nM. The inhibition result in data set [5] is “Tde”; in data set [6] it was “Tde”; in [7] it was 92%; in data set [8] it was “Tde”; in data set [9], 18%; in data set [11], 43%. In addition, the Activity entry in [10] was “Non-Toxic”.
In the case of `Cc1ccccc1NC(=O)CSCC(=O)[O-].[K+]`, the MIC in data set [1] was 16 µg/mL. The “growth inhibition (GI)” value in [2] and in data set [3] was “Non-Toxic” in each case. Inhibition in [4] was half-maximal at 460 nM (IC50). Besides, the inhibition entry is “Tde” in data set [5]; “Tde” in [6]; 95% in data set [7]; “Tde” in [8]; 24% in [9]; 50% in [11].
With `O=C([O-])CSCC(=O)Nc1ccccc1O.[K+]`, the MIC in [1] worked out at 8 µg/mL. Besides, the “growth inhibition (GI)” value in data set [2] and in data set [3] was “Non-Toxic” each time. The IC50 in data set [4] came to 580 nM. The inhibition entry is “Tde” in [5]; “Tde” in data set [6]; 95% in data set [7]; “Tde” in data set [8]; 74% in data set [9]; 40% in data set [11].
Regarding `CCCCNC(=O)CSCC(=O)[O-].[K+]`, the MIC in data set [1] is 16 µg/mL. Further, the “growth inhibition (GI)” value in data set [2] and in data set [3] was “Non-Toxic” each time. In data set [4], this compound displayed an IC50 of 1230 nM. For the same compound, the inhibition result in data set [5] is “Tde”; in data set [6] it was “Tde”; in data set [7] it was 89%; in data set [8], “Tde”; in [9], 20%; in [11] it was 55%.
`CCCCc1ccc(NC(=O)CSCC(=O)[O-])cc1.[K+]`: the MIC in data set [12] came out at 16 µg/mL; in data set [1] it was 2 µg/mL; in data set [14] it was 16 µg/mL; in data set [15], 16 µg/mL; in data set [16] it was 16 µg/mL; in [17] it was 16 µg/mL. The MIC in data set [18] was 8 µg/mL; in data set [19] it was 16 µg/mL; in data set [20], 8 µg/mL. The “growth inhibition (GI)” value in [2] and in data set [3] was “Non-Toxic” each time. This compound came in with an IC50 in data set [4] of 430 nM. Further, the fold change (FC) in [13] stood at 8. Besides, the inhibition result is “Tde” in [5]; “Tde” in data set [6]; 97% in [7]; “Tde” in [8]; 29% in [9]; 64% in [11].
`O=C([O-])CSCC(=O)Nc1ccc(Cl)cc1.[K+]`: the MIC in data set [1] was determined as 16 µg/mL. The “growth inhibition (GI)” value in data set [2] and in data set [3] was “Non-Toxic” in each case. For the same compound, the midpoint of inhibition in data set [4], the IC50, lay at 20000 nM. Moreover, the inhibition result in data set [5] is “Tde”; in [6], “Tde”; in data set [7], 73%; in data set [8] it was “Tde”; in data set [9], 25%; in data set [11], 48%.

These data come from ChEMBL document CHEMBL3994675, “Carbamylmethyl Mercaptoacetate Thioether: A Novel Scaffold for the Development of L1 Metallo-β-lactamase Inhibitors” (ACS Med Chem Lett, 2017).
